PostGolgi ctrl: growth of the yeast control strain, post-Golgi counter-screen. efflux-deficient yeast background strain, growth absorbance A615, 16 h. inhibition, % at 10 µM. 98,000 compounds, 5% hits. AID 738
Ecoli tolC: E. coli tolC mutant growth inhibition | E. coli BW25113 tolC mutant growth, OD615 | growth inhibition, % at 10 µM (by protocol) | 65,000 compounds, 2.2% hits;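 active means growth inhibition at or above a cutoff equal to the mean over every tested compound plus 3 SD, cut at about 60% in these data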;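 further: growth measured after 20 h incubation at 37 °C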
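Test system: tolC-deleted E. coli BW25113 | Medium: LB with kanamycin 50 µg/mL | Compound dosing: Single concentration, 10 µM final per compound | Schedule: 37 °C, 20 h exposure | Measured by: OD at 615 nm | Evaluation: Percent growth inhibition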
E coli WT exp: growth inhibitors of E. coli BW25113 wild type | OD600 absorbance | growth inhibition, % at 100 µM | 98,000 compounds, 0.15% hits;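 active means growth inhibition above about 50% at one test dose, limit read from the data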;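 further: growth measured after 20 h incubation at 37 °C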
PostGolgi yeast: growth inhibition of a yeast mutant, post-Golgi transport screen. post-Golgi transport phenotypic cell assay. inhibition, % at 10 µM. 98,000 compounds, 0.9% hits;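 further: yeast cells grown in 1536-well plates; yeast grown about 18 h at 30C before absorbance read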
Her2 expr inh: Her2 kinase expression inhibition. P04626. SKBR-3 HER2 protein level, AlphaScreen, 18-24 h; hits give low values. HER2 level % of control, % at 10 µM. 65,000 compounds, 0.69% hits;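 active means HER2 level under 5% of the carrier-only control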;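 further: 100% = DMSO carrier and 0% = 500 nM PU-H71 HSP90 inhibitor; lower value means stronger loss of Her2 protein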
* hit, by the source's call; . = not tested or not shown. Rows were chosen to be rich in hits. Some 6.6% of all compounds tested hit in one or more screens of this group. Unless noted, no stated cut-off is given here; in the data, active means inhibition above about 30%; inactive means the rest.

SMILES	PostGolgi ctrl	Ecoli tolC	E coli WT exp	PostGolgi yeast	Her2 expr inh
CCOc1ccccc1OCCCCCc1c(C)n[nH]c1C	12	42	7	-6	133
O=C(NCCc1ccccc1)C1CCN(S(=O)(=O)c2cccs2)CC1	-2	-3	-7	-3	96
O=C(Nc1ccc(Cl)cc1)N1CCC(c2nc(-c3cccs3)no2)CC1	44*	100*	-4	.	97
O=S(=O)(Nc1ccc(S(=O)(=O)N2CCCCC2)cc1)c1cccs1	-1	27	11	-6	90
c1ccc(OCCn2c(-c3ccco3)nc3ccccc32)cc1	14	47	8	2	135
Nn1c(SCC(=O)N2CCN(S(=O)(=O)c3ccc(Cl)cc3)CC2)nnc1-c1cccs1	3	.	2	16	.
COc1ccc2nc(NC(=O)CN(c3ccc(C)cc3)S(=O)(=O)c3c(C)nn(C)c3C)sc2c1	50*	55	-8	-4	69
CCOc1ccccc1C(=O)N1c2ccccc2Sc2ccccc21	42*	.	-21	24	.
Cc1cc(/C=N/n2cnnc2)c(C)n1-c1ccccc1	4	.	7	8	.
COC(=O)c1cc2sc(Cl)cc2n1CC(=O)Nc1ccc(OC)c(OC)c1OC	-1	13	-10	4	77
O=C(O)C1CSC2(CCN(Cc3ccccc3)CC2)N1 (configuration not stated)	.	-24	.	.	103
COc1ccc(C2(O)CC3CCC(C2)N3c2cc(C)nc(-c3ccccc3)n2)cc1 (configuration not stated)	9	87*	2	8	76
COc1ccc(/C=C/C(=O)c2ccc(NC(=O)c3cccs3)cc2)cc1OC	54*	.	-25	-8	.
Cc1cc2oc(=O)cc(CN3CCc4ccccc43)c2cc1Cl	36*	27	-1	-1	102
Sc1oc(-c2ccccc2)cc1C=Nc1ccccc1	5	.	-4	-5	.
CC(C)N1C(=O)C(Cc2nc3ccccc3c(=O)n2-c2ccccc2)c2ccccc21 (configuration not stated)	27	.	-11	-6	.
Cn1c(-c2ccccc2)cc2c3no[n+]([O-])c3ccc21	94*	95*	2	74*	36
CCOC(=O)CC(=O)CSc1ccc2nnc(-c3cccc(F)c3)n2n1	1	14	-6	-12	75
Cc1ccc(-c2nnc3sc(-c4ccncc4)nn23)cc1	16	4	6	5	96
CCOC(=O)C1=C(C)N=c2s/c(=C/c3ccccc3)c(=O)n2C1c1ccc(OC)c(OC)c1 (configuration not stated)	-1	.	-19	-5	.
COc1cc(OC)nc(NC(=O)NS(=O)(=O)c2ccc(OC(F)(F)F)cc2)n1	25	-18	13	3	106
COCCn1c(SCC(=O)Nc2ccc(NC(=O)c3ccco3)c(OC)c2)nc2ccccc2c1=O	-4	.	-3	16	.
COc1ccc2c(=O)c3c(=O)n(Cc4ccco4)c(-c4ccco4)nc3oc2c1	10	.	-11	-2	.
CCn1c(=O)[nH]c2cc(C(=O)N3CCN(c4ccccc4)CC3)ccc2c1=O	5	4	3	36*	206
COC(=O)C(C)Sc1nc(-c2ccc(OC)cc2)nc2c1c(=O)n(C)c(=O)n2C (configuration not stated)	.	7	.	.	65
SMILES	PostGolgi ctrl	Ecoli tolC	E coli WT exp	PostGolgi yeast	Her2 expr inh
COc1cccc(=O)c2c(C)n(-c3cc(C)cc(C)c3)c(C)c12	47*	.	-10	20	.
O=C(Nc1ccc2oc(-c3ccccc3)nc2c1)c1cccnc1	15	25	-5	-10	111
Fc1ccc(-n2c(-c3ccco3)nc3nc4ccccc4nc32)cc1	11	1	-13	-12	122
C/C(=N\NC(=S)Nc1cccc(C)c1)c1ccccc1	33*	.	-15	-1	.
N#Cc1cc(N)ccc1Sc1ccccc1	0	.	12	23	.
CCOc1cc(S(=O)(=O)N2CC=C(c3ccc(F)cc3)CC2)c(OCC)cc1-n1cnnn1	101*	6	-22	0	80
CCn1c(=O)c2c(O)cc(=O)oc2c2ccccc21	2	.	-2	32*	.
COC(=O)c1c(NC(=O)c2ccc(C)o2)sc2c1CCCCC2	0	63*	8	3	51
CCOC(=O)CSc1nc2ccccc2c(=O)n1Cc1ccco1	20	10	2	3	93

Compound activity deposited in PubChem BioAssay by SRMLSC.
